What is called inhibition is the share of the control response that was lost under treatment. The term IC50 denotes the point on the concentration scale where inhibition reaches its midpoint. In general, thermodynamic solubility refers to solubility found after equilibrating the solid with the medium. A word on the half-life: it is the time needed for the level to fall by half in the phase considered.

≈ marks a conversion by molar mass, not a printed value. Calls of active or inactive are those of the source.

Series [1] concerns A2780TC. The experiment in a line: Antitumor activity against paclitaxel resistant human A2780TC cells xenografted in nude mouse assessed as reduction in tumor growth at 5 mg/kg/day, ip administered for 5 days/ week and measured every 7 days for 21 days. It is filed as functional, organism-based. The conditions noted are these: time 21.0 day. Background: A xenograft is tissue or cells of one species grown in another, often human tumour cells in immunodeficient mice.

Series [2] has as its system A2780TC. The experiment in a line: Antitumor activity against paclitaxel resistant human A2780TC cells xenografted in nude mouse assessed as reduction in tumor volume at 9.3 mg/kg/day, ip administered for 5 days/ week and measured every 7 days for 21 days in the presence of paclitaxel. The format is functional, organism-based. The conditions noted are these: time 21.0 day.

Series [3] concerns A2780TC. Description: Antitumor activity against paclitaxel resistant human A2780TC cells xenografted in nude mouse assessed as reduction in tumor volume at 9.3 mg/kg/day, ip administered for 5 days/ week and measured every 7 days for 21 days. The format is functional, organism-based. The conditions noted are these: time 21.0 day.
Series [4] is described as follows: Permeability of the compound at pH 7.4 at 500 uM incubated for 5 hrs by PAMPA based UV/LC-MS analysis. The format is ADME. Particulars: read-out: permeability. The essentials: (§1)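 Donor: compound diluted from 1 mM DMSO stock to 500 µM final in phosphate buffer (pH 7.4, 25 mM). Filter coated with 1% phosphatidylcholine in dodecane; acceptor 50% DMSO/phosphate buffer. 5 h at room temperature with gentle shaking. Donor and acceptor measured by UV/LC-MS; Papp and %MR calculated by equation. Three independent experiments.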
For orientation: In PAMPA a lipid-coated filter parts donor from acceptor wells.

Series [5] concerns the target T1, Serine/threonine-protein kinase Sgk1 (Homo sapiens) (UniProt O00141).
T1 sequence (whole entry): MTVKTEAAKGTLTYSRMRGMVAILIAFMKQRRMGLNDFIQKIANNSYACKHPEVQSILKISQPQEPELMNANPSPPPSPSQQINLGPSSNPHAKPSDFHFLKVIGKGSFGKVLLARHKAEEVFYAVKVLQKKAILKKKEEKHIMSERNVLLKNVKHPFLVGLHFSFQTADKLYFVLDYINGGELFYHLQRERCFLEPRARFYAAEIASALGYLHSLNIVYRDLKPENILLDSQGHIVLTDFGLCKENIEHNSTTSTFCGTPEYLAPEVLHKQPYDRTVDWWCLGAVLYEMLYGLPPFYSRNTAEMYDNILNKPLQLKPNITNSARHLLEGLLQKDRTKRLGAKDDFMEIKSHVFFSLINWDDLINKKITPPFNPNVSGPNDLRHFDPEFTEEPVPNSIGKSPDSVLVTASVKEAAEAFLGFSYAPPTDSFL
Description: Inhibition of Sgk1 (unknown origin) at 0.6 uM using peptide substrate incubated for 30 mins in the presence of ATP by scintillation counting method relative to control.

Series [6] relates to Huh-7. Description: Cytotoxicity against human Huh-7 cells assessed as reduction in cell viability measured after 24 hrs by MTT assay. The conditions noted are these: Huh-7, 24 h. The format is functional, cell-based. The gist of the method:
(§2)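 HepG2, Huh-7 or A2780 cells in DMEM with 10% FBS, 37 °C, 5% CO2. 2.5 × 10^4 cells seeded per well; compounds in DMSO added next day at 0.1, 1.0, 10.0 and 100.0 µM for 24, 48 or 72 h. IC50 from MTT dose-response by sigmoid fit. Means ± S.D. of three independent experiments in triplicate.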
In general terms: Tetrazolium assays rely on reduction of a dye to a coloured formazan, in cell work by metabolically active cells.

The test system of series [7] is HepG2. The experiment in a line: Cytotoxicity against human HepG2 cells assessed as reduction in cell viability measured after 72 hrs by MTT assay. The format is functional, cell-based. Particulars: HepG2, 72 h. The essentials:
as §2

Series [8] in a line: Aqueous solubility of the compound at 1 mg incubated for 24 hrs under shaking condition by LC-MS/MS analysis. The format is physicochemical. Particulars: water.
The subject of series [9] is Huh-7. The experiment in a line: Cytotoxicity against human Huh-7 cells assessed as reduction in cell viability measured after 48 hrs by MTT assay. It is filed as functional, cell-based. The conditions noted are these: Huh-7, 48 h. The essentials:
as §2

Series [10] relates to HepG2. Description: Cytotoxicity against human HepG2 cells assessed as reduction in cell viability measured after 24 hrs by MTT assay. It is filed as functional, cell-based. Particulars: HepG2, 24 h. The essentials:
as §2

Series [11] relates to A2780. The experiment in a line: Cytotoxicity against human A2780 cells assessed as reduction in cell viability measured after 72 hrs by MTT assay. The format is functional, cell-based. Particulars: A2780, 72 h. The essentials: as §2
For series [12], the target named is T1, Serine/threonine-protein kinase Sgk1 (Homo sapiens). The experiment in a line: Inhibition of Sgk1 (unknown origin) at 12.5 uM using peptide substrate incubated for 30 mins in the presence of ATP by scintillation counting method relative to control.
Series [13] is described as follows: Metabolic stability in human liver microsomes assessed as parent compound remaining at 50 uM incubated for 1 hr in the presence of NADPH regenerating system by UV/LC-MS analysis. It is filed as ADME, Microsome. Particulars: read-out: Stability. The gist of the method: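 Human liver microsomes (0.2 mg/mL) with NADPH regenerating system and 50 µM compound in DMSO/phosphate buffer (pH 7.4, 25 mM), 1 h at 37 °C. Reaction quenched with acetonitrile and centrifuged; supernatant dried, taken up in methanol, and unmetabolised compound measured by UV/LC-MS. Three independent experiments.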

Series [14] relates to HepG2. Description: Antitumor activity against human HepG2 cells xenografted in female nude mouse assessed as reduction in tumor growth at 9.5 mg/kg, ip administered for 5 days/week and measured every 7 days for 21 days. The conditions noted are these: time 21.0 day, in the assay text read “administered daily” for “administered for 5 days/week”. It is filed as functional, organism-based. The essentials:
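HepG2 cells (2.5 × 10^6, in 1:1 serum-free RPMI/Matrigel) injected subcutaneously in the dorsal posterior-lateral right region of 6-week-old female nude mice. Five mice per group, randomised. Dosing i.p. five days/week, started when tumours reached 100 mm3. Si113 was given in DMSO and prodrugs in saline, dosed to equal molar amounts. Caliper volume (π/6 × a2 × b) measured every 7 days; on day 21 tumours were excised and weighed.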

The nature of series [15]: Drug concentration in nude female mouse tumor mass xenografted with human A2780 cells at 9.5 mg/kg, ip administered as single dose incubated for 24 hrs followed by heparin treatment by LC-MS/MS analysis. It is filed as ADME, organism-based, Neoplasm. The conditions noted are these: in vivo. The gist of the method: (§3)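 Female nude mice, xenografted subcutaneously with 2.5 × 10^6 A2780TC cells or left non-xenografted, two per group. Single i.p. dose: Si113 9.5 mg/kg in DMSO or prodrug 21 mg/kg in saline. At 24 h, heparin i.p. (5000 U/kg), then sacrifice under CO2. Plasma, tumour and organs extracted with acetonitrile/internal standard and analysed by LC-MS/MS.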

For series [16], the system named is A2780. Description: Cytotoxicity against human A2780 cells assessed as reduction in cell viability measured after 24 hrs by MTT assay. It is filed as functional, cell-based. Particulars: A2780, 24 h. The gist of the method:
as §2

The subject of series [17] is Huh-7. The experiment in a line: Cytotoxicity against human Huh-7 cells assessed as reduction in cell viability measured after 72 hrs by MTT assay. It is filed as functional, cell-based. The conditions noted are these: Huh-7, 72 h. The essentials: as §2
The test system of series [18] is HepG2. The experiment in a line: Cytotoxicity against human HepG2 cells assessed as reduction in cell viability measured after 48 hrs by MTT assay. It is filed as functional, cell-based. Particulars: HepG2, 48 h. The essentials:
as §2

Series [19] can be described thus: Drug concentration in nude female mouse ovarian tissue xenografted with human A2780 cells at 9.5 mg/kg, ip administered as single dose incubated for 24 hrs followed by heparin treatment by LC-MS/MS analysis. Particulars: in vivo. The format is ADME, organism-based, Female gonad. The essentials:
as §3

Series [20] is described as follows: Permeability of the compound at pH 7.4 assessed as membrane retension at 500 uM incubated for 5 hrs by PAMPA based UV/LC-MS analysis. It is filed as ADME. Particulars: pH 7.4, 5 h. The essentials: as §1
Series [21] relates to A2780. The experiment in a line: Cytotoxicity against human A2780 cells assessed as reduction in cell viability measured after 48 hrs by MTT assay. It is filed as functional, cell-based. The conditions noted are these: A2780, 48 h. The gist of the method: as §2
In series [22] the target is plasmin (Homo sapiens, UniProt P00747). Description: Stability of the compound in human plasmin solution assessed as half life at 7.5 mM measured up to 24 hrs by UV/LC-MS analysis. The format is ADME. The gist of the method:
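Human plasmin mixed with Tris buffer (pH 7.4, 100 mM) and prodrug (7.5 mM DMSO stock), incubated at 37 °C. Samples taken from 0 to 24 h, quenched with cold acetonitrile and centrifuged; analysed by UV/LC-MS. t1/2 is time to 50% hydrolysis.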

The nature of series [23]: Stability of the compound in human plasma assessed as half life at 3 mM measured up to 24 hrs by UV/LC-MS analysis. The format is ADME, cell-free.
Series [24] can be described thus: Drug concentration in naive BALB/C mouse kidney at 21 mg/kg, ip administered as single dose incubated for 24 hrs followed by heparin treatment by LC-MS/MS analysis. Particulars: in vivo. The format is ADME, organism-based. The gist of the method:
(§4)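 Healthy male BALB/c mice, 4–6 weeks old, given a single i.p. 21 mg/kg prodrug dose in saline. At 24 h, heparin i.p. (5000 U/kg), then sacrifice under CO2. Organs homogenised with acetonitrile containing internal standard, centrifuged, filtered and quantified by LC-MS/MS against calibration curves. n = 3 per time point.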

The nature of series [25]: Drug concentration in naive BALB/C mouse liver at 21 mg/kg, ip administered as single dose incubated for 24 hrs followed by heparin treatment by LC-MS/MS analysis. It is filed as ADME, organism-based. The conditions noted are these: in vivo. The essentials:
as §4

A short description of series [26]: Drug concentration in nude female mouse tumor mass xenografted with human A2780 cells at 21 mg/kg, ip administered as single dose incubated for 24 hrs followed by heparin treatment by LC-MS/MS analysis. It is filed as ADME, organism-based, Neoplasm. The conditions noted are these: in vivo. The gist of the method:
as §3

The nature of series [27]: Drug concentration in nude female mouse ovarian tissue xenografted with human A2780 cells at 21 mg/kg, ip administered as single dose incubated for 24 hrs followed by heparin treatment by LC-MS/MS analysis. It is filed as ADME, organism-based, Female gonad. Particulars: in vivo. The essentials: as §3

Chain of plasmin (P00747 97-580 limits assumed): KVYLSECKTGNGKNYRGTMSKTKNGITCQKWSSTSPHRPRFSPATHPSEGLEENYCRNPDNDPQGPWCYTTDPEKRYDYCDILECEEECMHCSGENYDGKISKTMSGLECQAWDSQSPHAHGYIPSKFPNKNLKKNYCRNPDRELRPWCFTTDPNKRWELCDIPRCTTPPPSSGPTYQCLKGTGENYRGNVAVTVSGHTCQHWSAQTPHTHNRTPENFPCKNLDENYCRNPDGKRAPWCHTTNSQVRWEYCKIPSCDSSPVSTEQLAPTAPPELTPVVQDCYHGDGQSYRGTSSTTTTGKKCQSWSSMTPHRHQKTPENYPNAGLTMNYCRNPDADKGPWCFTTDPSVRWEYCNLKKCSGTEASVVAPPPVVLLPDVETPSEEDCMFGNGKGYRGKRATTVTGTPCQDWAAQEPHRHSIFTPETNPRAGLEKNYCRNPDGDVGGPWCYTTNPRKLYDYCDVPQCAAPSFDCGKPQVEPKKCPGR
Chain of plasmin (P00747 581-810 limits assumed): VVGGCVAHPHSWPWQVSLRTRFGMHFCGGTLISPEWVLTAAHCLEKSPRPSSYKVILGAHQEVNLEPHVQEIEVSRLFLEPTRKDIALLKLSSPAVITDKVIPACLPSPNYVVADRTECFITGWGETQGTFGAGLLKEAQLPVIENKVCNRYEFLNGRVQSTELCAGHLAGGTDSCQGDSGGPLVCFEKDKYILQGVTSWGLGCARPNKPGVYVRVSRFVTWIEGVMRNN

As to `CC(=O)O[C@H]1C(=O)[C@@]2(C)[C@H]([C@H](OC(=O)c3ccccc3)[C@]3(O)C[C@H](OC(=O)[C@H](O)[C@@H](NC(=O)c4ccccc4)c4ccccc4)C(C)=C1C3(C)C)[C@]1(OC(C)=O)CO[C@@H]1C[C@@H]2O`, in [1], the outcome was inactive.
As to `OCCNc1nc(NCCc2ccccc2)c2cnn(/C=C/c3ccccc3)c2n1`, the outcome in [2], in series [3] and in [14] was Active. In addition, the Papp at 5 h, 500 µM in series [4] stood at 2.6 ×10⁻⁶ cm/s. In addition, the inhibition is 75% in series [5] and more than 90% in series [12]. The IC50 in series [6] is 2.05 µM; in series [7], 3.15 µM; in [9], 1.88 µM; in [10], 15.9 µM; in series [11], 3.47 µM; in [16], 25.6 µM. The IC50 turned out to be 0.58 µM in series [17], 8.29 µM in [18] and 4.56 µM in series [21]. Also, in series [8], the solubility (thermodynamic) at 24 h was found to be 0.4 µg/mL (≈ 0.999 µM). Moreover, the remaining at 1 h, 50 µM in series [13] worked out at 84%. Also, the figures for the Drug uptake in series [15] and in series [19] were 2.2 nmol/g and 1.89 nmol/g, respectively. In addition, the permeability in [20] is recorded as 86.2%.
As to `C[C@@H](N)C(=O)N[C@@H](Cc1ccccc1)C(=O)N[C@@H](CCCCN)C(=O)NCCCCC(=O)OCCNc1nc(NCCc2ccccc2)c2cnn(/C=C/c3ccccc3)c2n1.O=C(O)C(F)(F)F.O=C(O)C(F)(F)F`, the Papp at 5 h, 500 µM in [4] turned out to be 0.2 ×10⁻⁶ cm/s. Also, in [22], the half-life at 7500 µM is 3.1 h. Moreover, the half-life in series [23] was 4.6 h. The same compound came in with a solubility (thermodynamic) at 24 h in [8] of more than 1000 µg/mL. Besides, the results for the Drug uptake in series [24] and in series [25] were 3.01 nmol/g and 11.05 nmol/g, respectively.
`C[C@@H](N)C(=O)N[C@@H](Cc1ccccc1)C(=O)N[C@@H](CCCCN)C(=O)OCCNc1nc(NCCc2ccccc2)c2cnn(/C=C/c3ccccc3)c2n1.O=C(O)C(F)(F)F.O=C(O)C(F)(F)F`: the Papp at 5 h, 500 µM in series [4] is 0.2 ×10⁻⁶ cm/s. Further, in series [22], the half-life at 7500 µM was 1.5 h. In addition, the Drug uptake in [26] turned out to be 5.69 nmol/g; in series [24], 1.77 nmol/g; in series [27] it was 4.11 nmol/g; in [25] it was 0.81 nmol/g. Also, the half-life in series [23] was 0.3 h. Besides, the solubility (thermodynamic) at 24 h in series [8] was more than 1000 µg/mL.
